Assay outcomes as filed in PubChem BioAssay.
Shown are actives, neighbours in structure and some others; about 3.8% of the full set was active somewhere.
rCAG RNA binder – binders of r(CAG) RNA repeats, primary screen, biochemical, fluorescence; inhibition, % at 3 µM; r(CAG) RNA repeat, TO-PRO-1 dye displacement fluorescence; actives 1.3% (n = 370,000);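 active means inhibition above the plate cutoff, the mean of all test compounds on that plate plus 3 SD, cut at about 35% in these data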;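 further: higher means more dye released from RNA so lower well fluorescence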
T cell HTS – modulators of CD8 T cell-vesicle binding, primary screen, mouse 2C CD8+ T cells, flow cytometry; AID 2052, 2009; actives 0.068% (n = 330,000); response (vesicle binding), % at 7 µM; 2C CD8+ T cell-vesicle binding; hits give low values;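 active means response, share of CD8 T cells binding vesicles, and their 90th percentile fluorescence all below set limits, cut at about 80% in these data, passing the limit was not always enough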;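 further: values below 100% mean blocked vesicle binding to the CD8+ T cells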
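incubation = binding step 1.5 h, 37 °C, antibody labelling 20 min, ice | test system = 2C mouse CD8+ T cells | read-out basis = percent CD8+ FL2 mean versus row control | controls = Peptide-free naked vesicles (low) and QL9 vesicles with 0.7% DMSO vehicle (high) | detection = flow cytometry of vesicle-bound cells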
Granule exo inh – LAMP-1 surface exposure blockers, TALL-104 cells – cell-based, flow cytometry, MLPCN library, primary screen; TALL-104 LAMP-1 surface exposure; cells stimulated with thapsigargin and PMA; inhibition, % at 10 µM; actives 0.66% (n = 360,000); AID 651702, 2012;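 active means inhibition above about 55%, limit read from the data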
B2AR ag – beta2AR agonists driving receptor internalization, primary screen, cell-based, FAP fluorogen, flow cytometry | Beta-2 adrenergic receptor (Homo sapiens), P07550 | Am2.2-beta2AR cells | response, % (test concentration not listed) | actives 0.43% (n = 340,000);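 active means response above a set limit, near 3 SD of response in nonfluorescent compounds, cut at about 42% in these data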
Target sequence (P07550 whole entry, looked up): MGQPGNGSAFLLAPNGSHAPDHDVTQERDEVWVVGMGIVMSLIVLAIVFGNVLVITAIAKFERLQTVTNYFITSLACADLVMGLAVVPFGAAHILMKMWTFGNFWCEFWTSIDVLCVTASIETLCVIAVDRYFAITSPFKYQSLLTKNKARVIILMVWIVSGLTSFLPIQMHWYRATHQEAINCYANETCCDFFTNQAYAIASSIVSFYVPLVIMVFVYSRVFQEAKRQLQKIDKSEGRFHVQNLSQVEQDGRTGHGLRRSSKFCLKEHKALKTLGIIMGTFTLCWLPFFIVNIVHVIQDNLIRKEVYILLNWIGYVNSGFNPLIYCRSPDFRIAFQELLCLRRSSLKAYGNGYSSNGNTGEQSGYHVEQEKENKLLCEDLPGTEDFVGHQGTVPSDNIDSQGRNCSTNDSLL
MPTP block – mitochondrial permeability transition pore inhibitors, primary screen, biochemical, isolated mouse mitochondria, absorbance; actives 1.4% (n = 360,000); inhibition, % at 10 µM; Ca2+ swelling absorbance, 30 min; AID 602449, 2012;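 active means inhibition of 50% or more, scaled per plate between neutral and stimulator controls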
V-ATPase pHluor – regulators of yeast V-ATPase proton pumping, primary screen, pHLuorin cytosolic pH fluorescence. S. cerevisiae. response, % at 10 µM. actives 0.37% (n = 350,000). AID 504577, 2011; in the data active means response mostly above about 7.3%, no sharp cut-off; inactive means mostly below about 5.4%; further: actives read high
rCAG binder conf – small molecules binding CAG repeat RNA – biochemical, fluorescence, confirmation | actives 70% (n = 4,300) | r(CAG) RNA repeat, TO-PRO-1 dye displacement fluorescence | shares compounds with rCAG RNA binder | inhibition, % at 3 µM;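 active means inhibition above a per-plate cutoff, the mean inhibition of sample wells plus 3 SD, cut at about 35% in these data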;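 further: loss of TO-PRO-1 fluorescence as compound displaces dye from 1x1 AA loop RNA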
dCAG dye counter – displacement of TO-PRO-1 from CAG DNA duplex, counter-screen for rCAG RNA repeat binder project, biochemical, fluorescence, TO-PRO-1 dye, d(CAG) DNA oligo; shares compounds with rCAG RNA binder; d(CAG) DNA oligo TO-PRO-1 dye displacement; actives 94% (n = 4,300); inhibition, % at 3 µM;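 active means inhibition above its plate's cutoff, the mean test-well inhibition plus 3 SD, cut at about 4.8% in these data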;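 further: hits displace the dye from DNA and so lower well fluorescence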
Each line names hits and unclear results; the compound was inactive in the other large screens (follow-up assays come after a bar, where shown).

C#CCNC(=O)C[C@H]1C[C@@]2(C(=O)OC)C(=C[C@H](C(C)C)O[C@@H]2C2CC2)N(Cc2ccc(Cl)cc2Cl)C1=O	none (no result: T cell HTS, Granule exo inh, B2AR ag, MPTP block, V-ATPase pHluor)
CC(C)CC(=O)NC(c1cccs1)c1ccc2cccnc2c1O (stereo not drawn)	none (no result: rCAG RNA binder)
O=c1[nH]c2ccc(S(=O)(=O)N3CCN(c4ccccc4F)CC3)cc2s1	rCAG RNA binder 35 | rCAG binder conf inactive | dCAG dye counter 5.2
O=C(CSc1ccc(-c2ccco2)nn1)c1cccc([N+](=O)[O-])c1	rCAG RNA binder 35 | rCAG binder conf inactive | dCAG dye counter 11
Fc1cccc(NCCc2c[nH]c3ccccc23)n1	none
Cc1cc(C)cc(NC(=O)[C@H](Cc2c[nH]c3ccccc23)NC(=O)[C@@H]2Cc3ccccc3CN2)c1	none
Cn1c(SCC(=O)Nc2cccc3ccccc23)nc(O)cc1=O	rCAG RNA binder 41 | rCAG binder conf inactive | dCAG dye counter inactive
Cc1nnc(NC(=O)Nc2cccc(Cl)c2)s1	rCAG RNA binder 50 | rCAG binder conf inactive | dCAG dye counter 12
Cc1c(Cl)cccc1NC(=S)NCc1ccc(F)cc1	none
CCOc1ccc(-c2cc(NC(=O)c3c(F)cccc3F)c(C(=O)O)s2)cc1	rCAG RNA binder 83 | rCAG binder conf 85 | dCAG dye counter 44
COC(=O)c1cc(NS(=O)(=O)c2ccc(Cl)c(N3C(=O)c4ccc(C(=O)O)cc4C3=O)c2)cc(C(=O)OC)c1	rCAG RNA binder 51.7 | rCAG binder conf 45.3 | dCAG dye counter 13.3
Cc1cc(/C=C2\SC(=S)NC2=O)c(C)n1-c1cccc(O)c1	rCAG RNA binder 52 | rCAG binder conf 35 | dCAG dye counter 14
CCCCN1CN2Cc3ccccc3C2CS1(=O)=O (stereo not drawn)	none (no result: T cell HTS, Granule exo inh, B2AR ag, MPTP block, V-ATPase pHluor)
Cc1nc2cc[nH]n2c(=O)c1CCc1ccccc1	none (no result: T cell HTS, Granule exo inh, B2AR ag, MPTP block, V-ATPase pHluor)
COc1cccc2cc(C(=O)C3=C(O)C(=O)N(c4cc(C)on4)C3c3cccs3)oc12 (stereo not drawn)	rCAG RNA binder 43.8, Granule exo inh inconclusive | rCAG binder conf 61.7 | dCAG dye counter 26.6
O=C(O)c1cccc(N/N=C(\N=Nc2ccccc2)c2ccccc2)c1	rCAG RNA binder 38 | rCAG binder conf 53 | dCAG dye counter 17
O=C(CSc1nc2ccccc2n1CCc1ccccc1)c1ccc(O)c(O)c1	rCAG RNA binder 61 (no result: T cell HTS) | rCAG binder conf 64 | dCAG dye counter 38
CC(=O)c1ccc(NC(=O)CSc2ccsc2[N+](=O)[O-])cc1	rCAG RNA binder 35 (no result: T cell HTS) | rCAG binder conf inactive | dCAG dye counter 14
O=C(N[C@@H](Cc1cccnc1)C(=O)N1CCC[C@H]1C(=O)NC1CCCC1)c1ccccc1	none (no result: T cell HTS, Granule exo inh, B2AR ag, MPTP block, V-ATPase pHluor)
CCOc1ccc(NC(=O)c2ccc(NS(=O)(=O)c3cccc4cccnc34)cc2)cc1	none (no result: T cell HTS)
O=C(O)c1ccc(N/N=C/c2ccc(-c3ccccc3Cl)o2)cc1	rCAG RNA binder 65 | rCAG binder conf 41 | dCAG dye counter 11
COc1ccc(C2=CC3=C(Br)C(=O)C(C)(OC(=O)c4cccs4)C(=O)C3=CO2)cc1 (stereo not drawn)	rCAG RNA binder 48.8 | rCAG binder conf 44.5 | dCAG dye counter 20.7
N#C/C(=N\Nc1ccccc1)C(N)=S	none
Cc1ccc2c(nc3s/c(=C\c4ccc(-c5ccccc5C(=O)O)o4)c(=O)n32)c1C	rCAG RNA binder 54 | rCAG binder conf 89 | dCAG dye counter 75
CCCCc1ccc(S(=O)(=O)NC(=O)C2(C)CCN2C(=O)CCc2cccs2)cc1 (stereo not drawn)	rCAG RNA binder 43.6 (no result: T cell HTS, B2AR ag, V-ATPase pHluor) | rCAG binder conf 35.7 | dCAG dye counter 9.9
COc1ccc(OC)c(Nc2cc(C)nc3ccccc23)c1	none
COC(=O)c1sccc1NC(=O)CSc1ccccc1NS(=O)(=O)c1ccccc1Cl	rCAG RNA binder 35.5 | rCAG binder conf 61.9 | dCAG dye counter 19.9
CC(C)c1ccc(OCCCN2CCC(C(O)(c3ccccc3)c3ccccc3)CC2)cc1	none (no result: T cell HTS, Granule exo inh, B2AR ag, MPTP block, V-ATPase pHluor)
O=C(O)COc1ccccc1/C=C1\SC(=O)N(Cc2ccc(F)cc2)C1=O	rCAG RNA binder 37 | rCAG binder conf 39 | dCAG dye counter 5.0
CCN(C(=O)[C@@H](C1CC1)[C@@H](O)c1ccc(Cl)cc1)c1ccccc1	none (no result: T cell HTS, Granule exo inh, B2AR ag, MPTP block, V-ATPase pHluor)
O=C(Nc1ccc(F)cc1)Nc1nc2ncccn2c1-c1ccc(F)cc1	none (no result: T cell HTS, Granule exo inh, B2AR ag, MPTP block, V-ATPase pHluor)
Cc1cc(NC(=O)COc2cc(F)cc(F)c2)n(-c2ccccc2)n1	none (no result: T cell HTS, Granule exo inh, B2AR ag, MPTP block, V-ATPase pHluor)
COc1cccc(Cn2cc(COC(=O)N(C)Cc3ccccc3)nn2)c1	none (no result: T cell HTS, Granule exo inh, B2AR ag, MPTP block, V-ATPase pHluor)
CCOc1cc(/C=C2\C(=O)N(c3ccc(C(N)=O)cc3)N=C2C)ccc1OC(=O)c1cccs1	none (no result: rCAG RNA binder)
CCc1ccccc1CNC(=O)C1CCC(CNS(=O)(=O)c2cccc3cccnc23)CC1 (stereo not drawn)	none (no result: T cell HTS, Granule exo inh, B2AR ag, MPTP block, V-ATPase pHluor)
Cc1ccc(S(=O)(=O)N(C(=O)c2ccco2)c2cc3sc(=O)oc3c3ccccc23)cc1	rCAG RNA binder 88 | rCAG binder conf 40 | dCAG dye counter 17
CCCC[C@H](C(=O)N(CC)c1ccccc1)[C@@H](O)c1ccc(Cl)cc1	none (no result: T cell HTS, Granule exo inh, B2AR ag, MPTP block, V-ATPase pHluor)
Cc1cc(NS(=O)(=O)c2ccc(NC(=O)Cc3ccc(Cl)c(Cl)c3)cc2)no1	rCAG RNA binder 49 (no result: T cell HTS) | rCAG binder conf 35 | dCAG dye counter 8.8
Cc1ccc([C@H]2C(C(=O)O)=CC[C@@H](c3ccc(Cl)cc3)N2S(=O)(=O)c2ccccc2C)cc1	none (no result: rCAG RNA binder)
CCN1CCN(CCCNC(=O)c2ccc3c(=O)n(CCc4ccccc4)c(=O)[nH]c3c2)CC1	none
COc1ccc(C(C(=O)Nc2c(C)cccc2C)n2c(=O)c(-c3ccco3)nc3ccccc32)cc1 (stereo not drawn)	rCAG RNA binder 38 (no result: T cell HTS, B2AR ag, V-ATPase pHluor) | rCAG binder conf inactive | dCAG dye counter 10
COC(=O)C1CN(C2CC2)CCS(=O)(=O)N1Cc1cn(Cc2ccccc2)nn1 (stereo not drawn)	none (no result: T cell HTS, Granule exo inh, B2AR ag, MPTP block, V-ATPase pHluor)
